Measured values reported in ChEMBL document CHEMBL1138272, “Synthesis, characterization, and receptor interaction profiles of enantiomeric bile acids” (J Med Chem, 2007).
The source made the active and inactive calls. The calls are words filed in the database; no cut-off is given here.

Assays:
Caco-2 [1] = test: Activation of IBABP gene expression in human Caco-2 cells at 25 uM after 6 days by RT-PCR; assay type: functional, cell-based
Method in brief: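 Caco-2 cells grown in high-glucose DMEM/15% heat-inactivated FBS, medium changed every 3 days; 23 days post-confluence treated with ligands in DMEM with 15% charcoal-stripped FBS for 6 days. SYBR green real-time QPCR, ΔΔCt normalized to cyclophilin, fold vs vehicle; N = 2.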

[2] = target: T1, Nuclear receptor subfamily 1 group I member 2 (Homo sapiens, UniProt O75469); test: Activation of human PXR expressed in HEK293 cells at 20 uM by GAL4 activation assay relative to control; assay type: cell-based; settings: hek293, 20 µM
T1 sequence (O75469 whole entry): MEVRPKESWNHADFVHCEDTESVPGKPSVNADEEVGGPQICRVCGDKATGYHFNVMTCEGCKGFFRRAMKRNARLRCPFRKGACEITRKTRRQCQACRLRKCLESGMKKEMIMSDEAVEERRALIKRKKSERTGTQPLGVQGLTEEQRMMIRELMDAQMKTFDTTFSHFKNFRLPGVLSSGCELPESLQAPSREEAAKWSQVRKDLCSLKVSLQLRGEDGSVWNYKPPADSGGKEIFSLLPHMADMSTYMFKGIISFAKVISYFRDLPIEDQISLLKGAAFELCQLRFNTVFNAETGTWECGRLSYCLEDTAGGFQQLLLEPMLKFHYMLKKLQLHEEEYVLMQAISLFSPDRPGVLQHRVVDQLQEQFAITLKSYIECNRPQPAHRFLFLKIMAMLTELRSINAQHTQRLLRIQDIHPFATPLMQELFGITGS
Method in brief: (§1)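 HEK293 cells in DMEM/10% super-stripped FBS, 4.0 × 10^4/well, calcium-phosphate transfected with UAS-luciferase (50 ng), GAL4-hFXR or GAL4-hPXR LBD fusion (15 ng), β-galactosidase (10 ng); ligands (5, 20, 50 µM) added 6-8 h later in delipidated medium, harvested 14-16 h later. Luciferase normalized to β-gal, fold over ethanol vehicle; triplicates.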

[3] = target: T1, Nuclear receptor subfamily 1 group I member 2; test: Activation of human PXR expressed in HEK293 cells at 50 uM by GAL4 activation assay relative to control; assay type: cell-based; settings: hek293, 50 µM; method in brief: as §1
Huh-7 [4] = test: Activation of BSEP gene expression in human Huh7 cells at 20 uM after 18 hrs by RT-PCR; assay type: functional, cell-based
Method in brief: (§2)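 Huh7 cells seeded 2 × 10^5/well in high-glucose DMEM/10% FBS; next day ligands added in low-glucose DMEM with 5% charcoal-stripped FBS, 18 h. RNA harvested, SYBR green real-time QPCR, ΔΔCt normalized to cyclophilin, fold vs vehicle; N = 3, mean ± SD.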

Huh-7 [5] = test: Activation of SHP gene expression in human Huh7 cells at 20 uM after 18 hrs by RT-PCR; assay type: functional, cell-based; method in brief: as §2
HepG2 [6] = test: Activation of SHP gene expression in human HepG2 cells at 10 uM after 18 hrs by RT-PCR; assay type: functional, cell-based
Method in brief: (§3)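 HepG2 cells seeded 3 × 10^5/well in M199 with 10% FBS and 25 mM HEPES; after 24 h, medium replaced with ligand-containing medium, 18 h. Total RNA isolated; real-time QPCR with SYBR green (12.5 ng cDNA, 150 nM primers); ΔΔCt method normalized to cyclophilin, fold change vs vehicle-treated cells; N = 3, mean ± SD.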

[7] = target: T2, Bile acid receptor (Homo sapiens) (UniProt Q96RI1); test: Activation of human FXR expressed in HEK293 cells by GAL4 activation assay; assay type: cell-based; method in brief: as §1
T2 sequence (whole entry): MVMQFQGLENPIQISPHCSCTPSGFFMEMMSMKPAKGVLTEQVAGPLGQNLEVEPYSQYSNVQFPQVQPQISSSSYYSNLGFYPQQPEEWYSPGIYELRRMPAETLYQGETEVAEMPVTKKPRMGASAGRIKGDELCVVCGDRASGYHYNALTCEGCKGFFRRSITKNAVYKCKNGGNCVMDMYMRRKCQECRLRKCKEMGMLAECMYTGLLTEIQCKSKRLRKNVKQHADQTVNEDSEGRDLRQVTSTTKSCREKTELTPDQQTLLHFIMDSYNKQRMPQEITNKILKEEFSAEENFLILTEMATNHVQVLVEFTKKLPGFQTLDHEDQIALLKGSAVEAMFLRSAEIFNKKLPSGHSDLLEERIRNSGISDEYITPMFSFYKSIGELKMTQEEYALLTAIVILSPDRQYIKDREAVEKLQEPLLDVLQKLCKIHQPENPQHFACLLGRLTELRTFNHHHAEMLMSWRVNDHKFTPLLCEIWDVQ

[8] = target: T3, G-protein coupled bile acid receptor 1 (Homo sapiens) (UniProt Q8TDU6); test: Activation of TGR5 expressed in HEK293 cells assessed as elevation of cAMP production at 100 uM relative to control; assay type: functional, cell-based
T3 sequence (whole entry): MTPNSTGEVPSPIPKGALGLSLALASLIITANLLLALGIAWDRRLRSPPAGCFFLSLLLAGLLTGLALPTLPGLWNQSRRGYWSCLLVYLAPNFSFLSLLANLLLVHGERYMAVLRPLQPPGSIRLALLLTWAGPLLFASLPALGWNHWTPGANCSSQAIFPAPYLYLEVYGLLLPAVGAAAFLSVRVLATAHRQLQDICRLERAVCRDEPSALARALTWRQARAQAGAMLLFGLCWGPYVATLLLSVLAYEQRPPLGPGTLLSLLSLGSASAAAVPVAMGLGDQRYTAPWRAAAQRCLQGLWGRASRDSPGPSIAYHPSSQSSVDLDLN
Method in brief: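 HEK293 seeded 0.5 × 10^6 cells/well and transfected 24 h later with TGR5 vector or empty vector. After 2 days, cells were exposed 30 min at 37 °C in fresh medium with 0.2 mM IBMX. Intracellular cAMP was measured by kit after lysis and expressed over vehicle; N = 2.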

Huh-7 [9] = test: Activation of SHP gene expression in human Huh7 cells at 1 uM after 18 hrs by RT-PCR; assay type: functional, cell-based
Method in brief: (§4)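 Huh7 seeded 2 × 10^5 cells/well in high-glucose DMEM with 10% FBS. Next day, ligands were added in low-glucose DMEM with 5% charcoal-stripped FBS for 18 h. RNA was read by SYBR green real-time QPCR, ΔΔCt normalised to cyclophilin, and expressed as fold over vehicle; N = 3.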

HepG2 [10] = test: Decrease in CYP7A1 gene expression in human HepG2 cells at 1 uM after 18 hrs by RT-PCR; assay type: functional, cell-based
Method in brief: (§5)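 HepG2 seeded 3 × 10^5 cells/well in M199 with 10% FBS, penicillin/streptomycin and 25 mM HEPES. After 24 h, medium was replaced with ligand-containing medium for 18 h. Total RNA was isolated and analysed by SYBR green real-time QPCR (12.5 ng cDNA, 150 nM primers). Values were derived by ΔΔCt against cyclophilin, as fold over vehicle; N = 3.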

Huh-7 [11] = test: Activation of BSEP gene expression in human Huh7 cells at 1 uM after 18 hrs by RT-PCR; assay type: functional, cell-based; method in brief: as §4
Caco-2 [12] = test: Activation of IBABP gene expression in human Caco-2 cells at 1 uM after 6 days by RT-PCR; assay type: functional, cell-based
Method in brief: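 Caco-2 grown in high-glucose DMEM with 15% heat-inactivated FBS, medium changed every 3 days. Treated 23 days postconfluence for 6 days in medium with 15% charcoal-stripped heat-inactivated FBS. RNA was read by SYBR green real-time QPCR, ΔΔCt normalised to cyclophilin, and expressed relative to vehicle; N = 2.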

HepG2 [13] = test: Activation of BSEP gene expression in human HepG2 cells at 1 uM after 18 hrs by RT-PCR; assay type: functional, cell-based; method in brief: as §5
HepG2 [14] = test: Decrease in CYP7A1 gene expression in human HepG2 cells at 25 uM after 18 hrs by RT-PCR; assay type: functional, cell-based; method in brief: as §3
HepG2 [15] = test: Activation of BSEP gene expression in human HepG2 cells at 25 uM after 18 hrs by RT-PCR; assay type: functional, cell-based; method in brief: as §3
HepG2 [16] = test: Activation of SHP gene expression in human HepG2 cells at 25 uM after 18 hrs by RT-PCR; assay type: functional, cell-based; method in brief: as §3
[17] = target: T2, Bile acid receptor (Homo sapiens); test: Activation of human FXR at 50 uM by FXRE TK-luciferase reporter gene assay relative to control
Method in brief: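 HEK293 cells calcium-phosphate cotransfected with full-length hFXR and hRXRα (15 ng each) plus FXREx3-TK-luc reporter (three copies of mouse IBABP IR-1) and β-galactosidase; bile acids 50 µM added in delipidated medium 6-8 h later, harvested 14-16 h later; luciferase normalized to β-gal; N = 3.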

| SMILES | Activity (Caco-2 [1]) | Activity [2] | Activity [3] | Activity (Huh-7 [4]) | Activity (Huh-7 [5]) | Activity [7] | Activity (HepG2 [14]) | other results |
| --- | --- | --- | --- | --- | --- | --- | --- | --- |
| C[C@@H](CCC(=O)O)[C@@H]1CC[C@H]2[C@@H]3CC[C@H]4C[C@@H](O)CC[C@@]4(C)[C@H]3CC[C@]21C | inactive | Active | Active | Active | Active | Dose-dependent effect | – | Activity (HepG2 [6]): Active |
| C=C[C@@]1(C)CC(=O)[C@]2(O)[C@@]3(C)[C@@H](O)CCC(C)(C)[C@@H]3[C@H](O)[C@H](OC(C)=O)[C@@]2(C)O1 | – | – | – | – | – | – | – | Fold change [8]: 16.5 |
| CC(C)c1onc(-c2c(Cl)cccc2Cl)c1COc1ccc(/C=C/c2cccc(C(=O)O)c2)c(Cl)c1 | – | – | – | – | – | – | – | Activity (Huh-7 [9]): Active; Activity (HepG2 [10]): Active; Activity (Huh-7 [11]): Active; Activity (Caco-2 [12]): Active; Activity (HepG2 [13]): Active |
| C[C@H](CCC(=O)O)[C@H]1CC[C@H]2[C@@H]3[C@@H](O)C[C@@H]4C[C@H](O)CC[C@]4(C)[C@H]3CC[C@]12C | inactive | – | – | – | – | – | Active | – |
| C[C@H](CCC(=O)O)[C@H]1CC[C@H]2[C@@H]3[C@H](O)C[C@@H]4C[C@H](O)CC[C@]4(C)[C@H]3CC[C@]12C [CHENODIOL] | Active | Active | Active | Active | Active | – | Active | Activity (HepG2 [15]): Active; Activity (HepG2 [16]): Active |
| C[C@H](CCC(=O)O)[C@H]1CC[C@H]2[C@@H]3CC[C@@H]4C[C@H](O)CC[C@]4(C)[C@H]3CC[C@]12C [LITHOCHOLIC ACID] | inactive | Active | Active | Active | Active | Dose-dependent effect | – | Activity [17]: Active |
